Screens (PubChem)
PERK inhibitor – block of dimerizer-induced PERK translation repression, primary screen, PERK inhibitor project, CHO PERK-DD cells, SEAP luminescence, HTS; inhibition, % at 5.6 µM; 220,000 tested, 0.17% active; Eukaryotic translation initiation factor 2-alpha kinase 3 (Homo sapiens), Q9NZJ5; CHO PERK-DD fusion, SEAP luminescence translation reporter;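 active = inhibition above the mean inhibition of all tested compounds plus 3 SD, set separately per screening campaign, cut at about 2.9% in these data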;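 also: PERK kinase domain activated by AP20187 dimerizer at 100 nM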
H9c2 TAG inh – inhibitors of triacylglycerol accumulation, primary screen, cell-based, uHTS, fluorescence, H9c2. AID 651582, 2012. 230,000 tested, 0.66% active. inhibition, % at 12.5 µM. H9c2 cells, Nile Red lipid (TAG) fluorescence; cells loaded with 200 µM oleic acid;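 active = pattern-corrected inhibition of lipid staining of at least 50% with the nuclear-stain viability signal not falling by more than 50%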
PKD1 kinase inh – inhibitors of human PKD1 kinase, biochemical, fluorescence polarization | PKD1 kinase fluorescence polarization assay | inhibition, % (test concentration not listed) | 200,000 tested, 0.056% active | Serine/threonine-protein kinase D1 (Homo sapiens), Q15139 | AID 797, 2007; in the data active = inhibition above about 50%
Mdm2 ligase inh – MDM2-luciferase reporter signal enhancers, primary screen, MDM2 E3 ligase inhibitor project, cell-based, luminescence, 1536-well; E3 ubiquitin-protein ligase Mdm2 (Homo sapiens), Q00987; 210,000 tested, 0.11% active; cell-based MDM2 ubiquitination luciferase reporter, 2 h; 0 = plate control, 100 = twice control, blank-subtracted; signal enhancement, % at 5 µM; AID 1230, 2008;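 active = signal enhancement of 30% or more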;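 also: luminescence tracks abundance of the self-degrading MDM2-luciferase fusion protein; higher signal means inhibition of MDM2 E3 ligase activity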
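Buffer or medium: Cells held in DMEM | Assay system: Stable mammalian line carrying autodegrading MDM2–luciferase fusion reporter | Quantity: 2000 cells/well | Times: 4 h settle plus 2 h compound, 37 °C | Doses: One concentration, 5 µM, with 0.2% DMSO | Technique: Luminescence with SteadyLite reagent, 15 min at room temperature | Benchmarks: Plate controls and plate blanks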
Hck Nef HTS – inhibitors of Nef-activated human Hck kinase, primary screen, biochemical, Z-Lyte FRET, 384-well, Hck-YEEI; 220,000 tested, 0.68% active; AID 463187, 2010; Recombinant Hck-YEEI plus Nef, Z-Lyte FRET kinase assay; Tyrosine-protein kinase HCK (Homo sapiens), P08631; inhibition, % at 20 µM;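 active = Hck-Nef kinase inhibition above about 50%, limit read from the data; inactive = inhibition below that limit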
Target sequence (P08631 whole entry, looked up): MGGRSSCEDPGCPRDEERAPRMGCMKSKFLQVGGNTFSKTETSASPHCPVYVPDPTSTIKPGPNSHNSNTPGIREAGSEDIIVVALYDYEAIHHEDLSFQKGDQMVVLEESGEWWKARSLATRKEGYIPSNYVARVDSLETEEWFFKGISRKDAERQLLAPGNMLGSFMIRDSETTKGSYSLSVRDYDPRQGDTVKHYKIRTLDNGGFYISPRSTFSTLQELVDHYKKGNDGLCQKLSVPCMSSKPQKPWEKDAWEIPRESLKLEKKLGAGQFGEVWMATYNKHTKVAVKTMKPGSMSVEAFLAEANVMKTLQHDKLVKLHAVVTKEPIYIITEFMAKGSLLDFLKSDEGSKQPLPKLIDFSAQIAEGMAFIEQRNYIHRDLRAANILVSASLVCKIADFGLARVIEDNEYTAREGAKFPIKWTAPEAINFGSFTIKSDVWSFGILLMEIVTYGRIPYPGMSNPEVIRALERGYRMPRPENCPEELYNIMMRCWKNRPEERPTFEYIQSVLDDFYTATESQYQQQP
Rad51 HR inh – human RAD51 strand exchange inhibitors, primary screen, biochemical, fluorescence; DNA repair protein RAD51 homolog 1 (Homo sapiens), Q06609; hRad51 DNA strand exchange, fluorescence dequenching; inhibition, % at 10 µM; 200,000 tested, 0.085% active;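 active = inhibition above 40% at the single screening dose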
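Material: hRad51 filaments on single-stranded DNA; Reagent: Donor/quencher-labelled 47-bp dsDNA substrate; Compound: 10 µM final, single point; Schedule: 37 °C 15-min filament assembly, 30-min compound preincubation, 15-min exchange; Technique: FRET fluorescence, excitation 485 nm, emission 520 nm; Benchmarks: control wells and blank wells on each plate.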
Of the large screens only hits and unclear results are named; the others gave an inactive call; ! = not active in a repeat. Most compounds without a hit are left out; they make up all but 1.3% or so of the library.

Clc1ccccc1/C=N/NC1=Nc2cccc3cccc1c23	Mdm2 ligase inh 346 (no result: H9c2 TAG inh)
Cc1ccc(-n2c(-c3nn(C)cc3Cl)n[nH]c2=S)cc1	none (no result: H9c2 TAG inh)
CO[C@@]12[C@@H]3N[C@@H]3CN1C1=C(C(=O)C(N)=C(C)C1=O)[C@@H]2COC(N)=O	none (no result: PERK inhibitor, PKD1 kinase inh, Mdm2 ligase inh, Hck Nef HTS, Rad51 HR inh)
CCOc1ccc(NC(=O)CN(C)S(=O)(=O)c2cnc[nH]2)cc1	Mdm2 ligase inh 32
COc1ccc(-c2sc3ccc(OC)cc3c2-c2ccc(OC)nc2)cc1	none (no result: PERK inhibitor, PKD1 kinase inh, Mdm2 ligase inh, Hck Nef HTS, Rad51 HR inh)
Cc1cccc(-c2nnn(Cc3nnc(NC(=O)c4ccccc4)s3)n2)c1	Rad51 HR inh 88
CC(NC(=O)COc1ccccc1)C1COc2ccccc2O1 (stereo unspecified)	none (no result: Mdm2 ligase inh)
CC(C)c1cc(C(=O)Nc2cc(Br)ccc2O)no1	none (no result: H9c2 TAG inh)
COc1ccc2sc(-c3ccccc3OC)c(-c3ccc(OCCN4CCOCC4)cc3)c2c1	none (no result: PERK inhibitor, PKD1 kinase inh, Mdm2 ligase inh, Hck Nef HTS, Rad51 HR inh)
CCCCCCCCCCCCCCCC[N+](C)(C)Cc1ccc(F)cc1	H9c2 TAG inh 109.1 (no result: PERK inhibitor, PKD1 kinase inh, Mdm2 ligase inh, Hck Nef HTS, Rad51 HR inh)
COc1cccc(CN(c2ccccc2C(=O)O)S(=O)(=O)c2ccc(C)cc2)c1	none (no result: PERK inhibitor, PKD1 kinase inh, Mdm2 ligase inh, Hck Nef HTS, Rad51 HR inh)
CN1N=C(C(C)(C)C)CC1=O	PERK inhibitor 3.4 (no result: H9c2 TAG inh, PKD1 kinase inh)
O=C(Nc1cccc(S(=O)(=O)NC2=NCCCCC2)c1)C1COc2ccccc2O1 (stereo unspecified)	none
COc1cc2sc(-c3ccccc3OC)c(-c3ccc(OCCN4CCCCC4)cc3)c2cc1OC	H9c2 TAG inh 81 (no result: PERK inhibitor, PKD1 kinase inh, Mdm2 ligase inh, Hck Nef HTS, Rad51 HR inh)
Cc1oc(C(C)(C)C)cc1C(N)=O	PERK inhibitor 3.0 (no result: PKD1 kinase inh)
CC1CCN(c2cc(N3CCN(C(=O)c4ccc(F)c(F)c4)CC3)c([N+](=O)[O-])cc2F)CC1	none
Clc1ccccc1C=NNc1ccccn1	none (no result: PERK inhibitor, PKD1 kinase inh, Mdm2 ligase inh, Hck Nef HTS, Rad51 HR inh)
COc1ccc(S(=O)(=O)NC(C)C(=O)Nc2ccccc2C(F)(F)F)cc1 (stereo unspecified)	Rad51 HR inh 93.6 (no result: H9c2 TAG inh)
C=C1CCN(C(C)C(=O)OC)S(=O)(=O)c2ccccc21 (stereo unspecified)	H9c2 TAG inh 55.4 (no result: PERK inhibitor, PKD1 kinase inh)
COC(=O)C(C)N1CCC(=O)c2ccccc2S1(=O)=O (stereo unspecified)	none (no result: PERK inhibitor, H9c2 TAG inh, PKD1 kinase inh)
COc1ccc2cc(/C=N/NC(=O)CN(c3ccccc3C)S(=O)(=O)c3ccccc3)c(Cl)nc2c1	none (no result: H9c2 TAG inh, Rad51 HR inh)
CS(=O)(=O)NCCSc1cc(C(F)(F)F)nc2ccccc12	none (no result: PKD1 kinase inh)
COc1ccc(C2NCCc3c2[nH]c2ccccc32)cc1COc1ccc(F)cc1 (stereo unspecified)	H9c2 TAG inh 115 (no result: Rad51 HR inh)
COc1ccc(OC)c(N(CC(=O)NCCSCc2ccc(C)cc2)S(C)(=O)=O)c1	none (no result: PERK inhibitor, PKD1 kinase inh, Mdm2 ligase inh, Hck Nef HTS, Rad51 HR inh)
CCCCC[C@@H](/C=C/C1C(=O)C=C[C@H]1C/C=C\CCCC(=O)O)OC(C)=O (stereo partly specified)	none (no result: PERK inhibitor, PKD1 kinase inh, Mdm2 ligase inh, Hck Nef HTS, Rad51 HR inh)
CC(C)(C)c1ccc(C(=O)NNC(=O)C(=O)N2CCCCC2)cc1	none (no result: H9c2 TAG inh)
COc1ccc2[nH]c3c(NCCC4=CCCCC4)ncnc3c2c1	Hck Nef HTS 91.6
CSCc1ccc(C(=O)NC(C)c2cnn(-c3ccccn3)c2C)o1 (stereo unspecified)	none (no result: PERK inhibitor, PKD1 kinase inh, Mdm2 ligase inh, Hck Nef HTS, Rad51 HR inh)
O=C(NNC(=O)c1ccccc1)C(=O)N1CCCCC1	PERK inhibitor 3.1
Cn1cc(Cl)c(-c2n[nH]c(=S)n2-c2ccccc2)n1	PERK inhibitor 3.3 (no result: H9c2 TAG inh)
COC(=O)c1nc(N)sc1-c1ccccc1	Rad51 HR inh 75.5
Cc1ccc(-n2c(C)cc(C=C3C(=O)CC(C)(C)CC3=O)c2C)cc1	Mdm2 ligase inh 57.4 (no result: H9c2 TAG inh)
CN(C)CCCN1c2ccccc2Sc2ccc(Cl)cc21	H9c2 TAG inh 50!
COc1ccc(Cc2nnc(NC(=O)c3cccc(C)c3)s2)cc1	none (no result: H9c2 TAG inh)
